Experimental data: ChEMBL document CHEMBL1275275, “Preparation of new polycyclic compounds derived from benzofurans and furochromones. An approach to novel 1,2,3-thia-, and selena-diazolofurochromones of anticipated antitumor activities” (Eur J Med Chem, 2010); call rule not given here
Values after ≈ are worked out from the molar mass of the structure shown.

How the values were obtained:
Format in all cases: functional, cell-based
MCF7 = experiment: Antitumor activity against human MCF7 cells
How it was run: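 Human MCF-7 breast carcinoma cells treated in vitro across a range of drug concentrations. Surviving fraction plotted against concentration to give survival curves. IC50 (µg/ml), the dose that reduces survival to 50%, read from these curves. Doxorubicin served as reference drug.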

HCT-116 = experiment: Antitumor activity against human HCT116 cells
How it was run: (§1)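 In vitro cytotoxicity against human carcinoma cell lines. Surviving fraction was plotted against drug concentration to give survival curves. IC50 was read from these curves as the dose reducing survival to 50%, in µg/ml.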

HeLa = experiment: Antitumor activity against human HeLa cells; how it was run: as §1
HepG2 = experiment: Antitumor activity against human HepG2 cells; how it was run: as §1
[1] = Homo sapiens, MCF7, read-out: IC50

Structure (SMILES)	IC50 (MCF7; [1]) [µg/mL]	IC50 (MCF7; mcf7)	IC50 (HCT-116) [µg/mL]	IC50 (HeLa) [µg/mL]	IC50 (HepG2) [µg/mL]
COc1c2c(cc3occc13)OC(C)(C)c1[se]nnc1-2	5.56 (≈ 16.6 µM)	–	4.8 (≈ 14.3 µM)	6.02 (≈ 18 µM)	11.5 (≈ 34.3 µM)
COc1c2c(c(OC)c3occc13)OC(C)(C)c1[se]nnc1-2	15.8 (≈ 43.3 µM)	–	4.65 (≈ 12.7 µM)	4.35 (≈ 11.9 µM)	15.9 (≈ 43.5 µM)
COc1c2c(cc3occc13)OC(C)(C)C/C2=N\NC(N)=O	10.9 (≈ 35.9 µM)	–	–	–	–
CCC1(C)Oc2c(c(OC)c3ccoc3c2OC)-c2nn[se]c21 (stereo not drawn)	12.7 (≈ 33.5 µM)	–	8.92 (≈ 23.5 µM)	6.02 (≈ 15.9 µM)	9.53 (≈ 25.1 µM)
COc1c2c(c(OC)c3occc13)OC1(CCCCC1)c1[se]nnc1-2	15 (≈ 37 µM)	–	4.19 (≈ 10.3 µM)	5.57 (≈ 13.7 µM)	9.53 (≈ 23.5 µM)
COc1c2c(cc3occc13)OC1(CCCCC1)c1snnc1-2	15.9 (≈ 48.4 µM)	–	–	–	–
COc1c2c(cc3occc13)OC1(CCCCC1)c1[se]nnc1-2	16.5 (≈ 44 µM)	–	3.89 (≈ 10.4 µM)	7.24 (≈ 19.3 µM)	14.6 (≈ 38.9 µM)
COc1c2c(cc3occc13)OC1(CCCCC1)C/C2=N\NC(N)=O	14 (≈ 40.8 µM)	–	–	–	–
COc1cccc2c1C(=O)c1c(O)c3c(c(O)c1C2=O)C[C@@](O)(C(=O)CO)C[C@@H]3O[C@H]1C[C@H](N)[C@H](O)[C@H](C)O1 [DOXORUBICIN]	–	–	3.73 (≈ 6.86 µM)	4.19 (≈ 7.71 µM)	3.73 (≈ 6.86 µM)

More lines, main results first:

IC50 (MCF7; [1]) [µg/mL]	IC50 (MCF7; mcf7)	Structure (SMILES)	IC50 (HCT-116) [µg/mL]	IC50 (HeLa) [µg/mL]	IC50 (HepG2) [µg/mL]
15.5 (≈ 36.1 µM)	–	COc1c(C(/C=C(\C)N2CCCC2)=C2C(=O)c3ccccc3C2=O)c(O)cc2occc12	–	–	–
8.61 (≈ 22.7 µM)	–	COc1c2occc2c(OC)c2c(C=C(C)N3CCCC3)c(C#N)c(=N)oc12	4.8 (≈ 12.7 µM)	5.11 (≈ 13.5 µM)	10.9 (≈ 28.7 µM)
10.6 (≈ 28.4 µM)	–	COc1c2c(c(OC)c3occc13)OC1(CCCCC1)C/C2=N\NC(N)=O	4.04 (≈ 10.8 µM)	4.19 (≈ 11.2 µM)	8.61 (≈ 23.1 µM)
13.2 (≈ 28.7 µM)	–	COc1c(C(/C=C(\C)N2CCCC2)=C2C(=O)c3ccccc3C2=O)c(O)c(OC)c2occc12	–	–	–
13.9 (≈ 40 µM)	–	CCC1(C)C/C(=N\NC(N)=O)c2c(c(OC)c3occc3c2OC)O1 (stereo not drawn)	–	–	–
14.9 (≈ 41.6 µM)	–	COc1c2c(c(OC)c3occc13)OC1(CCCCC1)c1snnc1-2	–	–	–
20.8 (≈ 62.4 µM)	–	COc1c2c(c(OC)c3occc13)OC(C)(C)C/C2=N\NC(N)=O	–	–	–
–	Not Active	COc1c2occc2c(OC)c2c(C=C(C)N3CCCCC3)c(C#N)c(=N)oc12	4.34 (≈ 11 µM)	4.8 (≈ 12.2 µM)	8.46 (≈ 21.5 µM)
